Tested on: MS2 coat protein
Assay: apparent Kd, MS2 coat protein; higher = weaker binding; RNA-MaP array; FMN 200 µM where present
Method in brief: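 The apparent Kd is reported as the median of filtered per-cluster binding-curve fits. To get these curves, designs transcribed by stalled E. coli RNA polymerase on Illumina sequencing-chip clusters were titrated with SNAP-549-labelled MS2 coat protein from 0.7 or 1.5 nM, doubling to 3 µM. Titrations were run without and then with constant ligand in 100 mM Tris-HCl pH 7.5, 80 mM KCl, 4 mM MgCl2, BSA, DTT, yeast tRNA and Tween-20, and green signal was normalised to red-channel RNA signal and control-cluster median Fmax.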

[1] = designed as: ON switch for flavin mononucleotide, no ligand
[2] = ligand present: flavin mononucleotide, designed as: ON switch for flavin mononucleotide
[3] = designed as: OFF switch for flavin mononucleotide, no ligand
[4] = ligand present: flavin mononucleotide, designed as: OFF switch for flavin mononucleotide

Sequence: GGUGUCAUCGAGAAGGCCUCAACAUGAGGAUCACCCAUGUUGUAAUAUGGGAGGAUAUCGAUGAUACAGCUACGUUUCGUAGCC
- apparent Kd [1]: 20.7 nM
- apparent Kd [2]: 6.23 nM

Sequence: CUUUUGUGAGGAUAUCAGUAGUAAUACAAUAGUAUUACUACUGAGAAGGCACAUGAGGAUCACCCAUGUUCCUU
- apparent Kd [3]: 16 nM
- apparent Kd [4]: 29.5 nM

Sequence: UUUAUAUUCAGAGGAUAUUGAUGUUGUAUUUUACAAGAAGGCUGAUUGUUUUGUAAUGUUAUUAUACAUGAGGAUCACCCAUGU
- apparent Kd [1]: 22.1 nM
- apparent Kd [2]: 15.6 nM

Sequence: UUGGACGUCGUAGGAUAUGUAGGAUAUUCCAACAUGAGGAUCACCCAUGUUGACAUGGAAGAAGGACAGAAGGACGAUGUCCAU
- apparent Kd [1]: 4.28 nM
- apparent Kd [2]: 3.63 nM

Sequence: UUAUUACGAGGAUAUCGUUUUUAUCACAUGAGGAUCACCCAUGUAAUUUAUGUUUCGUUUCGAGAAGGCGUUUGUU
- apparent Kd [3]: 23.4 nM
- apparent Kd [4]: 19.6 nM

Sequence: UUACUUCAUGAGAAGGACAUGAGGAUCACCCAUGUAGGAUAUCGUGGGAGACUGGUAUUGAAUCUUCGGAUUCAAUACCAGUCU
- apparent Kd [1]: 56.9 nM
- apparent Kd [2]: 9.15 nM

Sequence: CACGUCCACACAGGAUAUGCUGGACUUUGUCCAGCAGAAGGGUGAAAACAUGAGGAUCACCCAUGUAGGACGUGUAUAUUUAAU
- apparent Kd [1]: 488 nM
- apparent Kd [2]: 43 nM

Sequence: GAAAUACAUGAGGAUCACCCAUGUAAGGAUAUGCUAGCGGUCGGCUGACUGACUGCUAGCAGAAGGUACAUGAU
- apparent Kd [3]: 80.9 nM
- apparent Kd [4]: 108 nM

Sequence: CGAUAUUAUAGAGGAUAUGUUUAACAUGAGGAUCACCCAUGUGAGGUGGAAUUAAUGUAUAACUUACAGAAGGCUAUACAAUCG
- apparent Kd [3]: 417 nM
- apparent Kd [4]: 500 nM

Sequence: AUUCGUGAGUAGGAUAUGCUGUUGCCAGAACGAGUAGAAGGACUCACAUGAGGAUCACCCAUGUGGUGUCUAAG
- apparent Kd [3]: 19.9 nM
- apparent Kd [4]: 170 nM

Sequence: CGAGGCGUACAUGAGGAUCACCCAUGUACCUAACAACAAAGCAAGGAUAUCCUGGCUAUAAUACAGGAGAAGGUGUGGUCCUUA
- apparent Kd [2]: 178 nM

Sequence: UUGGCAACGUAGAAGGGUGACAUGAGGAUCACCCAUGUGCCGAUAUUUCUCGAGAUAUGUCGGCCACAGGAUAUACGUGCGAAC
- apparent Kd [1]: 107 nM
- apparent Kd [2]: 120 nM

Sequence: GUUGGUGUAGAAGGAUAUUGGUGAUGCGUCUUGUACAUGAGGAUCACCCAUGUCACUCUGCACGCCGAGAAGGUCUGCAAAUGG
- apparent Kd [1]: 70 nM
- apparent Kd [2]: 48.1 nM

Sequence: AGGUAACAUGAGGAUCACCCAUGUCAGGAUAUCAGUAAGAUGAGAAUAGAGUAGAGUAUGAGAAGGGACUAUAU
- apparent Kd [3]: 43.6 nM
- apparent Kd [4]: 32.3 nM

Sequence: GGAAAACAUGAGGAUCACCCAUGUGAGGAUAUCGAUGUCCAGGGCCUGGUGCGGGACUCGAGAAGGCACUGGGA
- apparent Kd [3]: 62.9 nM
- apparent Kd [4]: 126 nM

Sequence: CACGGCGUAUCAGGAUAUGUGGGUGUCUGGACAUGAGGAUCACCCAUGUAAACAGUAUUAGCCGUGCAGAAGGGAUCCGCUGUA
- apparent Kd [1]: 39 nM
- apparent Kd [2]: 65.2 nM

Sequence: AAAAAUAGAGGAUAUACAUGAAAAAAAAAAAAAAAAAAAAAACAUGAGGAUCACCCAUGUAGAAGGCUAAAAAA
- apparent Kd [3]: 45.3 nM
- apparent Kd [4]: 30.3 nM

Sequence: GGUACUCAAAGAGUACCAAUACGAACAUGAGGAUCACCCAUGUAGGAUAUGCUACUCAAAGAGUAGCAGAAGGACAUGUGCUUU
- apparent Kd [3]: 38.8 nM
- apparent Kd [4]: 252 nM

Sequence: UAGUAUAAGGGCAUUAAACAUGAGGAUCACCCAUGUACGAUAGAGGAUAUGCAUUUCAGUUGAGAGUAGAAGGUUAGAGAAGGG
- apparent Kd [3]: 44.5 nM
- apparent Kd [4]: 46.3 nM

Sequence: AACAGACAUGAGGAUCACCCAUGUGAAAACGUACAAGGAUAUGUGUGGAAACCGUACUAUACAGAAGGUGUCUGUC
- apparent Kd [1]: 41.3 nM
- apparent Kd [2]: 72.5 nM

Sequence: UGUGUGUGGCAGGAUAUGCAGGUAGUAGGACGGGUAGAAGGGUCUACAUGAGGAUCACCCAUGUGGCCGGUUGG
- apparent Kd [3]: 16.8 nM
- apparent Kd [4]: 18.1 nM

Sequence: CAGUACUGAGGAUAUACAUGAGGAUCACCCAUGUGUUCCAGCUAGGAAACUAGCAAUAGUAGAAGGCAGUACUG
- apparent Kd [3]: 20.1 nM
- apparent Kd [4]: 315 nM

Sequence: UUACUAUUACAGAAGGUUAAAUAAUAUAUAAAUGAAGGAUAUGUAACAUGAGGAUCACCCAUGUUUCACCCACAUGAGGAUCAC
- apparent Kd [3]: 13.9 nM
- apparent Kd [4]: 12 nM

Sequence: UUUUAAUAAUAGAAGGAGCACUACAUGAGGAUCACCCAUGUGUUAGUAGUUAGGAUAUAUAAUAACAUGAGGAUCACCCAUGUA
- apparent Kd [1]: 83.6 nM
- apparent Kd [2]: 40.7 nM

Sequence: GGAUGACAAAGUCAUCCUAUUCGAACAUGAGGAUCACCCAUGUAGGAUAUGCAACUCAAAGAGUUGCAGAAGGACAUGUGCUUU
- apparent Kd [3]: 34.7 nM
- apparent Kd [4]: 166 nM

Sequence: AUAGGGACCUCGCAAUGUUUACAUGAGGAUCACCCAUGUAAGAGAAGGGUCCAGUCAUCUCCUGGAUAGGAUAUCUUACCGUUA
- apparent Kd [3]: 5.21 nM
- apparent Kd [4]: 6.44 nM

Sequence: ACGACUAGAGGAUAUACAUGAGGAUCACCCAUGUAACUGUCAGGAGACUGACGGAGAUGUAGAAGGCUAGUCGA
- apparent Kd [3]: 16.6 nM
- apparent Kd [4]: 39.2 nM

Sequence: UAUGUUGUUGUGAGGAUAUACUUAGUUUGACCGUAGUAGAAGGCACAUGAGGAUCACCCAUGUAGAUGCUUGGU
- apparent Kd [3]: 5.75 nM
- apparent Kd [4]: 10.8 nM

Sequence: AAGAGACAUCAGAAGGGAGCCCGCACGCGCGGCUCAGGAUAUGAGAUCUUAUGUAGUACGACAUGAGGAUCACCCAUGUCCGCG
- apparent Kd [1]: 37.8 nM
- apparent Kd [2]: 7.97 nM

Sequence: GGUCGUCACAUGAACAUGAGGAUCACCCAUGUAACUAGACAUGAGGAUAUGGAUCCUAAUUGGAUCCAGAAGGCAUGGACGACC
- apparent Kd [1]: 203 nM
- apparent Kd [2]: 31.2 nM

Sequence: AACGCGUCAGGAUAUAGCGUAACUUAGGUAGUACGACCAUACUAGAAGGGACAUGAGGAUCACCCAUGUGGGUA
- apparent Kd [3]: 232 nM
- apparent Kd [4]: 112 nM

Sequence: UAUUAAACAUAGGAUAUCGAAUAAAUCAUUUAACGAGAAGGAUGAACAUGAGGAUCACCCAUGUGGUAUCAUGG
- apparent Kd [3]: 246 nM
- apparent Kd [4]: 256 nM

Sequence: GCACGACAUGUAGGAUAUCGAGCGCCGGGCGCUCGAGAAGGACAUGAGGAUCACCCAUGUAUUCUGAGUGACCGAGGUCGAUGC
- apparent Kd [3]: 31.2 nM
- apparent Kd [4]: 180 nM

Sequence: GAUCAACAUGAGGAUCACCCAUGUGAGGAUAUGAUACUAUGUACUUCGGUACAUAGUAUCAGAAGGCAUAUAAA
- apparent Kd [3]: 44.7 nM
- apparent Kd [4]: 35.2 nM

Sequence: AAAUAGUUAGGAUAUACAUGAGGAUCACCCAUGUGGACUGAUGGCGAUUAAUUUAGUGGUAGAAGGGACUCAAA
- apparent Kd [3]: 43.9 nM
- apparent Kd [4]: 49.9 nM

Sequence: AGCUACGUUUCGUAGCAGUGUCAUCGAGAAGGCCUCAUAACAUGAGGAUCACCCAUGUUAGCAUGGGAGGAUAUCGAUGAUACA
- apparent Kd [1]: 58.8 nM
- apparent Kd [2]: 24.2 nM

Sequence: AGUAUGUUUGAGAAGGUGAAGUGGAAACAUGAGGAUCACCCAUGUAUUAGGAAGCCUGGUUUUGUCAAGGAUAUCGGGUAUACA
- apparent Kd [1]: 19.8 nM
- apparent Kd [2]: 16.1 nM

Sequence: UAAAUACAUGAGGAUCACCCAUGUCAAAAGACAUGAGGAUAUGUACAGACUUCGGUCUGUACAGAAGGCAUGAAAA
- apparent Kd [1]: 680 nM
- apparent Kd [2]: 55.4 nM

Sequence: CCCGCAACAUGAGGAUCACCCAUGUAGGAUAUCGCUAUUGUAAUCAUGAAACAUGAUUACAAUAGCGAGAAGGACAUAUGCGGG
- apparent Kd [3]: 6.77 nM
- apparent Kd [4]: 10.4 nM

Sequence: GUCAGGUGAGGAUAUACGCGGCUGACGAAACGUUAUACCGAGUAGAAGGCACAUGAGGAUCACCCAUGUUCGGG
- apparent Kd [3]: 109 nM
- apparent Kd [4]: 59.6 nM

Sequence: GAUUAACAUGAGGAUCACCCAUGUGAGGAUAUGGACUGGCUCACUUUUCGAUUCCCGUCUAGAAGGCGCAUUUU
- apparent Kd [3]: 50.1 nM
- apparent Kd [4]: 50.1 nM

Sequence: UAAUAAUUAAGAGGAUAUAUACAACAUGAGGAUCACCCAUGUACCCAUGUAGUAGAAGGCUUAUUUUUAUUUAAUAAUAUAAUU
- apparent Kd [1]: 122 nM
- apparent Kd [2]: 40.1 nM

Sequence: AACGACGGAGGAUAUACACCCUGGGACUCAUCAUCCCUUAGACAUGAGGAUCACCCAUGUAGAAGGCCGGACAC
- apparent Kd [3]: 34.9 nM
- apparent Kd [4]: 154 nM

Sequence: AAUAACAGAGGAUAUACUGUUUUAUGUGUUUGUUAUUUUGAACAUGAGGAUCACCCAUGUAGAAGGCUGAAUGA
- apparent Kd [3]: 28.9 nM
- apparent Kd [4]: 29.7 nM

Sequence: ACCGAAUGAACAUGAGGAUCACCCAUGUACCCGAAAGGGAAUGAGGAUAUCGAUAGCAAAGCUAUCGAGAAGGCAUGGGUCGGU
- apparent Kd [1]: 573 nM
- apparent Kd [2]: 169 nM

Sequence: AGCUAGUGAGGAUAUACGAACAUGUCAAAAGACGUGAAGGGACAUGAGGAUCACCCAUGUAGAAGGCACUAGCA
- apparent Kd [3]: 41.1 nM
- apparent Kd [4]: 139 nM

Sequence: AAGAUGUUAGGAUAUCGAAGGUUGUGGCAGGCGGGAAUUUGCGAGAAGGAACAUGAGGAUCACCCAUGUGAAAU
- apparent Kd [3]: 22.3 nM
- apparent Kd [4]: 21.8 nM

Sequence: AGCGGCGCGGGCCACCGCAAAACCAGAAGGACAUGAGGAUCACCCAUGUAACAAAACAGGGCGGUGUAGGAUAUGGCAGACCCA
- apparent Kd [3]: 10.3 nM
- apparent Kd [4]: 11.8 nM

— the EternaBench riboswitch data
